A short description of experiment [1]: Cytotoxicity against human H522-T1 cells after 96 hrs by CellTiter-Glo luminescent assay. The note with it: H522-T1, 96 h. In kind it is functional, cell-based. Put shortly: (§1)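 Tumour cells grown in 96-well plates without or with continuous test compound for 96 h. Growth measured by CellTiter-Glo luminescence. IC50 is the concentration inhibiting growth by 50% relative to untreated cells. Two separate replicate experiments.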

Experiment [2] deals with A2058. Put plainly: Selectivity index, ratio of IC50 for human IMR90 cells to IC50 for human A2058 cells. It is filed as functional. Put shortly:
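SI calculated from the relative IC50 response of quiescent IMR-90 fibroblasts versus A2058 melanoma cells. IMR-90 IC50 comes from the 96 h low-serum quiescent assay; A2058 IC50 comes from the 96 h continuous-exposure proliferating assay. Both read by CellTiter-Glo.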

The nature of experiment [3]: Cytotoxicity against human H460 cells after 96 hrs by CellTiter-Glo luminescent assay. It is filed as functional, cell-based. To be noted: NCI-H460, 96 h. Put shortly:
as §1
In general terms: In ATP-based viability assays light output follows the ATP content of the culture.

Experiment [4] has as its system A2058. The experiment can be described thus: Cytotoxicity against human A2058 cells after 96 hrs by CellTiter-Glo luminescent assay. It is filed as functional, cell-based. The note with it: A2058, 96 h. Put shortly:
as §1

The test system of another experiment is IMR-90. Put plainly: Cytotoxicity against human IMR90 cells after 96 hrs by CellTiter-Glo luminescent assay. In kind it is cell-based. To be noted: IMR-90, 96 h. Put shortly: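 Fibroblasts grown 4 days to confluency in MEM with 10% FBS, L-glutamine and penicillin/streptomycin. After washing, cells were held 3 more days in MEM with 0.1% FBS to reach quiescence. Compound added, then incubation 96 h at 37°C. Viability measured as cellular ATP by CellTiter-Glo.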

Regarding `C#C[C@H](O)/C=C/CCCCCCCCCC#CCCCCCCCCCCCC/C=C\C#CC(=O)O`, the concentration for half-maximal inhibition (IC50) (as a rule, the midpoint of a concentration-inhibition curve) in experiment [1] is 8400 nM; in experiment [3] it was 7300 nM; in the experiment on A2058 [4], 6400 nM; in the experiment on IMR-90 it was 400 nM. For the same compound, the “Ratio IC50” value with A2058 [2] is 0.1.
On to `C#C[C@H](O)/C=C/CCCCCCCC#C/C=C\CCCCCCCCCCCC/C=C\C#CC(=O)O`, for which the IC50 in experiment [1] was determined as 4600 nM; in experiment [3], 3100 nM; with A2058 [4], 3800 nM; in the experiment with IMR-90, 300 nM. The “Ratio IC50” value in the experiment with A2058 [2] is recorded as 0.1.
For `C#C[C@H](O)/C=C/CCCCCCCCCCC/C=C/C(O)CCCCCCCCC/C=C\C#CC(=O)O` (stereo partly drawn) the same measures were more than 10000 nM, more than 10000 nM, 8100 nM, 200 nM and 0.
For `C#CC(O)/C=C/CCCCCCCCC/C=C\CCCCCCCCCCCC(O)C#CC#CCO` (stereo not drawn) the same measures were 800 nM, 400 nM, 400 nM, 400 nM and 1.
Regarding `C#CC(O)/C=C/CCCCCCCC#C/C=C\CCCCCCCCCCCC(O)C#CC#CCO` (stereo not drawn), the concentration for half-maximal inhibition (IC50) in experiment [1] is 600 nM; in experiment [3] it was 1000 nM; with A2058 [4], 400 nM; in the experiment with IMR-90, 300 nM. Further, the “Ratio IC50” value in the experiment with A2058 [2] is listed as 0.8.
The matching figures for `C#CC(O)/C=C/CCCCCCCC#C/C=C\CCCCCCCCCCCCCC(O)C#CC#CCO` (stereo not drawn): 1100 nM, 700 nM, 800 nM, 500 nM and 0.6.
The matching figures for `C#CC(O)/C=C/CCCCCCCCCCCC#CCCCCCCCCCCCC(O)C#CC#CCO` (stereo not drawn): 2700 nM, 1200 nM, 1300 nM, 1600 nM and 1.2.
Turning to `C#CC(O)/C=C/CCCCCCCCCC(O)CCCCCCCCCCCC(O)C#CC#CCO` (stereo not drawn), the IC50 in experiment [1] was 1200 nM; in experiment [3], 800 nM; with A2058 [4], 800 nM.
In the case of `CC[C@]1(O)C[C@@H]2CN(CCc3c([nH]c4ccccc34)[C@@](C(=O)OC)(c3cc4c(cc3OC)N(C)[C@H]3[C@@](O)(C(=O)OC)[C@H](OC(C)=O)[C@]5(CC)C=CCN6CC[C@]43[C@@H]65)C2)C1` [VINBLASTINE], the IC50 was 9 nM in experiment [1], 2 nM in experiment [3], 4 nM in the experiment on A2058 [4] and more than 1000 nM in the experiment on IMR-90. The “Ratio IC50” value in the experiment with A2058 [2] was more than 250.
